According to ChEMBL document CHEMBL1149457, “Effects of amino acid chirality and the chemical linker on the cell permeation characteristics of cyclic prodrugs of opioid peptides” (J Med Chem, 2006):

What was measured:
Type in all cases: ADME, cell-based
Conditions in all cases: human
[1] = system: Caco-2; assay: Ratio of permeability from basolateral to apical over apical to basolateral side of the Caco-2 cell membrane in presence of 20 uM cyclosporin A
In short: (§1)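 Caco-2 monolayers (passages 30-39) were grown 21-28 days on polyester Transwell membranes, with batch integrity checked by [14C]-mannitol flux. Bidirectional transport (n = 3) was run at 37 °C with shaking, using peptide at 20 µM final in HBSS pH 7.4 with 0.4% DMSO and inhibitor in HBSS. Sampling continued up to 160 min, with LC-MS-MS quantitation. Papp BL-to-AP/AP-to-BL ratio.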

[2] = system: Caco-2; assay: Ratio of permeability from basolateral to apical over apical to basolateral side of the Caco-2 cell membrane in presence of 10 uM GF 120918; in short: as §1
[3] = system: Caco-2; assay: Ratio of permeability from basolateral to apical over apical to basolateral side of the Caco-2 cell membrane in presence of 2 uM GF 120918; in short: as §1
[4] = system: Caco-2; assay: Ratio of permeability from basolateral to apical over apical to basolateral side of the Caco-2 cell membrane in presence of 50 uM MK 571; in short: as §1

Ratio [1] | Ratio [2] | Ratio [3] | Ratio [4] | SMILES
6.1 | 2.1 | 5.4 | – | CC(C)C[C@H]1NC(=O)[C@H](Cc2ccccc2)NC(=O)CNC(=O)[C@H](C)NC(=O)[C@H](Cc2ccc(O)cc2)NC(=O)/C=C\c2ccccc2OCOC1=O
1.2 | 1 | – | 3.8 | CC(=O)N[C@@H](Cc1ccc(O)cc1)C(=O)N[C@@H](C)C(=O)NCC(=O)N[C@@H](Cc1ccccc1)C(=O)N[C@H](CC(C)C)C(N)=O
12 | 1.9 | – | – | CC(C)C[C@@H]1NC(=O)[C@H](Cc2ccccc2)NC(=O)CNC(=O)[C@H](C)NC(=O)[C@H](Cc2ccc(O)cc2)NC(=O)/C=C\c2ccccc2OCOC1=O
14 | 2.3 | 5 | 2.8 | CC(C)C[C@@H]1NC(=O)[C@H](Cc2ccccc2)NC(=O)CNC(=O)[C@@H](C)NC(=O)[C@H](Cc2ccc(O)cc2)NC(=O)/C=C\c2ccccc2OCOC1=O
– | 2.8 | 13 | 4.9 | CC(C)C[C@H]1NC(=O)[C@H](Cc2ccccc2)NC(=O)CNC(=O)[C@@H](C)NC(=O)[C@H](Cc2ccc(O)cc2)NC(=O)/C=C\c2ccccc2OCOC1=O
2.4 | 1.1 | – | 1.1 | CC(=O)N[C@@H](Cc1ccc(O)cc1)C(=O)N[C@H](C)C(=O)NCC(=O)N[C@@H](Cc1ccccc1)C(=O)N[C@@H](CC(C)C)C(N)=O
